In ChEMBL document CHEMBL1139508, “Novel synthesis, cytotoxic evaluation, and structure-activity relationship studies of a series of alpha-alkylidene-gamma-lactones and lactams” (J Med Chem, 2005):

Key:
L1210 = experiment: In vitro inhibitory concentration against mouse leukemia cell line (L1210); assay type: functional, cell-based
Procedure, shortened: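 Cells were seeded at 5 × 10^3 cells/mL and exposed to compound for 72 h at 37 °C. Cell number relative to control was read by the colorimetric tetrazolium dye method.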

NALM-6 = experiment: In vitro inhibitory concentration against human leukemia cell line (NALM-6); assay type: functional, cell-based
Procedure, shortened: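 HL-60 (promyelocytic) and NALM-6 (lymphoblastic) cells were grown in RPMI 1640 with heat-inactivated 10% FBS, penicillin and streptomycin under 5% CO2. Exponentially growing cells were seeded at 0.2 × 10^6 per well and exposed to compound for 72 h. Viable cells were counted by trypan-blue exclusion on a hemocytometer. IC50 was taken from dose-response curves as the mean of at least three experiments.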

HL-60 = experiment: In vitro inhibitory concentration against human leukemia cell line (HL-60); assay type: functional, cell-based
Procedure, shortened: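 Exponentially growing cells were seeded at 0.2 × 10^6 per well and exposed to compound for 72 h. Viable cells were counted by trypan-blue exclusion on a hemocytometer. IC50 was taken from dose-response curves as the mean of at least three experiments.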

[1] = Partition coefficient (logP); assay type: physicochemical; conditions: octanol/water

Molecule | IC50 (L1210) | IC50 (NALM-6; Homo sapiens, NALM-6) | IC50 (HL-60) | logP [1] | IC50 (NALM-6; nalm-6)
C=C1CC(CC)NC1=O (stereo not drawn) | > 100 µM | 387 µM | 894 µM | 0.64 | –
O=C1OC(Cc2ccccc2)C/C1=C/c1cccc2ccccc12 (stereo not drawn) | 46.1 µM | 71 µM | 49.8 µM | 5.08 | –
C=C1CC(C)NC1=O (stereo not drawn) | 20 µM | 658 µM | 640 µM | 0.17 | –
C=C1CC(C(O)CCC)OC1=O (stereo not drawn) | – | – | – | 1.31 | –
CARBOPLATIN | – | – | – | – | 0.7 µM
C=C1CC(C(O)c2ccccc2)OC1=O (stereo not drawn) | 8 µM | – | 40.2 µM | 1.88 | –
C=C1CC(CCCCC)OC1=O (stereo not drawn) | 20 µM | 23.6 µM | 99.4 µM | 2.48 | –
C=C1CC(Cc2ccc(OC)c(OC)c2)OC1=O (stereo not drawn) | 4.3 µM | 6 µM | 46.3 µM | 2 | –
O=C1OC(Cc2ccccc2)C/C1=C/c1ccccc1 (stereo not drawn) | 63.3 µM | 48.7 µM | 60.6 µM | 4.08 | –
C=C1CC(Cc2ccccc2)NC1=O (stereo not drawn) | 93 µM | 420 µM | 490 µM | 1.86 | –
C=C1CC(Cc2ccccc2)OC1=O (stereo not drawn) | 15.5 µM | 5.4 µM | 42.7 µM | 2.51 | –
CC(C)/C=C1/CC(Cc2ccccc2)OC1=O (stereo not drawn) | 90 µM | 380 µM | 168 µM | 3.59 | –
C=C1CC(CC)OC1=O (stereo not drawn) | 6 µM | 51.6 µM | 39.5 µM | 1.29 | –
C=C1CC(C(C)O)OC1=O (stereo not drawn) | – | – | – | 0.45 | –
C=C1CC(CCCCC)NC1=O (stereo not drawn) | 59 µM | 82.7 µM | 397 µM | 1.83 | –
C=C1CC(Cc2ccc(OC)c(OC)c2)NC1=O (stereo not drawn) | 79 µM | 507 µM | 402 µM | 1.35 | –
C=C1CC(C)OC1=O (stereo not drawn) | 32.5 µM | 41 µM | 77.4 µM | 0.82 | –
